Most compounds without a hit are left out; they make up all but 2% or so of the library.
CSN inh – inhibitors of human CSN-mediated cullin deneddylation; inhibition, % at 12.5 µM; AID 651999; Q92905; 360,000 tested, 0.38% active; Purified CSN, SCF-Nedd8-OG deneddylation, fluorescence polarization;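 active = pattern-corrected inhibition above about 35%, with an unprinted fluorescence ratio check between 0.5 and 1.5, limit read from the data, passing the limit was not always enough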;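 note: 0% = enzyme with substrate and 100% = substrate without enzyme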
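Schedule: reaction 90 min, room temperature / Assay system: HEK293T-derived human Csn5 enzyme / Input: Csn5 at 0.24 nM final / Measure: inhibition of Csn5 cleavage, % / Control set: substrate-only high control, full reaction low control / Technique: fluorescence polarization of the substrate / Buffer or medium: Tris/NaCl/DTT buffer, pH 7.5 / Reagent: SCFSkp2-Nedd8OG substrate at 10 nM final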
DNMT1 inh – DNMT1 (human) enzyme inhibition | DNMT1 molecular beacon, Hinp1I cleavage, fluorescence | 360,000 tested, 0.83% active | AID 588458 | P26358 | inhibition (reported as % activation of signal), % at 10 µM
LMPTP inh – blocks human LMPTP phosphatase | inhibition, % at 20 µM | P24666 | recombinant LMPTP-A, OMFP fluorogenic substrate, fluorescence intensity | 360,000 tested, 0.22% active;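 active = compounds that cut the enzyme signal by at least half of the control window in the single-dose screen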;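 note: plate controls were DMSO wells with enzyme plus substrate for no effect and substrate without enzyme for full effect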
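Test system: LMPTP-A phosphatase enzyme. Amount: LMPTP-A at 0.625 nM final in the reaction. Reagent: OMFP substrate, 400 µM final. Times: 50 min at room temperature. Signal: endpoint fluorescence intensity from OMFP dephosphorylation. Read-out basis: % inhibition. Benchmarks: no-enzyme and uninhibited controls.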
SUMO1 PPI mod – modulators of human SUMO1-mediated protein-protein interactions | P63165 | SUMO1 binding to a labelled peptide, TR-FRET, 1 h | inhibition, % at 20 µM | 360,000 tested, 0.33% active; in the data active = inhibition above about 37%
Scp-1 inhibitor – blocks human Scp-1 phosphatase activity. Q9GZU7. Recombinant Scp1, phosphopeptide, malachite green phosphate absorbance. inhibition, % at 20 µM. 340,000 tested, 0.88% active. AID 493091;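 active = inhibition above about 50% at 20 µM, limit read from the data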;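 note: plate controls were DMSO wells with enzyme for no effect and wells lacking enzyme for full effect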
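Incubation: 45 min enzyme reaction at room temperature / System: truncated SCP-1 phosphatase (76-261aa) / Reagent: Phospho 17-mer peptide substrate / Buffer or medium: Acidic Tris acetate buffer with magnesium and detergent / Signal: absorbance at 630 nm / Doses: one concentration, 20 µM, with 1.0% DMSO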
STEP inh – inhibitors of human striatal-enriched phosphatase STEP; recombinant STEP, OMFP fluorogenic substrate, fluorescence; inhibition, % at 20 µM; 360,000 tested, 0.25% active; AID 588621;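 active = inhibition at 20 µM, scaled per plate between control wells, above about 37%, limit read from the data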;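 note: 0% = DMSO with enzyme and substrate and 100% = substrate only without enzyme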
Target sequence (P54829 whole entry, looked up): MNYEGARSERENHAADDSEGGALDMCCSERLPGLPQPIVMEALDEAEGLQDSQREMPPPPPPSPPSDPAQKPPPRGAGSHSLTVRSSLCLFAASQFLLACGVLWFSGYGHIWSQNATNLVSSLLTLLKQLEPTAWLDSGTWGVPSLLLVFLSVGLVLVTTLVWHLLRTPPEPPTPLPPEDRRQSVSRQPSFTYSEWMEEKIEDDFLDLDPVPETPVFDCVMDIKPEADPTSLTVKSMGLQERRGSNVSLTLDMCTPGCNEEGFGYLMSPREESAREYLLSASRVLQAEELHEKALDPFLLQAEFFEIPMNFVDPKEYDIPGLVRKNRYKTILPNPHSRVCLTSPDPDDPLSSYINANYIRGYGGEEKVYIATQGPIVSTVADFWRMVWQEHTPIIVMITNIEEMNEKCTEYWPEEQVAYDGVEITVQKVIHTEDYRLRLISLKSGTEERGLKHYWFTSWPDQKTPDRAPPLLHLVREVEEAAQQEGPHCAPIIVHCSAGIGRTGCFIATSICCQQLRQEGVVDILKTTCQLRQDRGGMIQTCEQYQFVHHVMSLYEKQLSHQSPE
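System: STEP (striatal-enriched tyrosine phosphatase) enzyme, cell-free; medium: Bis-Tris pH 6.0 buffer with DTT, detergent; dosing: 20 µM, 1% DMSO; times: reaction 20 min, ambient temperature; detection: fluorescence, 480/540 nm; read-out basis: normalized % inhibition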
CSN deneddyl val – validation of inhibitors of human CSN-mediated cullin deneddylation; AID 720654; 540 tested, 62% active; Csn5 deneddylation of SCF-Nedd8OG, fluorescence polarization, 90 min; shares compounds with CSN inh; inhibition, % at 16.6 µM;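 note: 0% = DMSO with enzyme and 100% = no enzyme wells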
MMP-2 counter – blocks human MMP-2 in a CSN deneddylation counter-screen. shares compounds with CSN inh. recombinant MMP-2, FRET substrate fluorescence, 60 min. inhibition, % at 16.6 µM. 540 tested, 33% active. AID 720655;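 active = corrected plate-normalized z-score of 5 or more, or -5 or less, or inhibition of 15% or more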;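 note: plate controls were DMSO wells with enzyme for no effect and buffer wells lacking MMP-2 for full effect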
Thrombin cntr – blocks bovine thrombin in a CSN deneddylation counter-screen; shares compounds with CSN inh; bovine thrombin cleavage of Ub4-pepOG, fluorescence polarization; inhibition, % at 16.6 µM; 540 tested, 49% active; AID 720656;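 active = inhibition at or above a set limit, with a fluorescence interference ratio between 0.5 and a set maximum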
Numbers without * were called inactive; x = no result given; + = active, no number; ! = not confirmed by another sample. Cut-off read from the data, not from the text of the source, unless noted: active = inhibition above about 50%; inactive = the rest.

SMILES	CSN inh	DNMT1 inh	LMPTP inh	SUMO1 PPI mod	Scp-1 inhibitor	STEP inh	CSN deneddyl val	MMP-2 counter	Thrombin cntr
C=CCN1C=CC(=CC=C(C#N)C#N)C=C1	91*	7	14	-59	-14	3	98*	8	79*
COC(=O)c1ccc(COc2ccc(/C=C(\C#N)c3nc4ccccc4[nH]3)cc2OC)o1	57*	4	2	-1	-4	1	-68	-5	41*
Cc1nc(S/C(=C\c2ccc(-c3ccc(C(=O)O)c(Cl)c3)o2)C(=O)O)n[nH]1	73*	91*	10	57*	83*	26	x	19*	12
CCN1/C(=C/C(C)=C/c2sc3ccccc3[n+]2CC)Sc2ccccc21	77*	13	74*	21	-1	37	22	50*!	113*
COc1cc(/C=C2\SC(=S)N(Nc3ccccc3)C2=O)ccc1O	46*	-22	4	-16	-8	-7	85*	-1	56*
Cc1ccc(S(=O)(=O)N2CCN(C(=O)CSC(=S)N3CCCC3)CC2)c(C)c1	1	-5	1	0	5	-2	x	x	x
CCC1SC(=Nc2cccc(C)c2)NC1=O (stereo not drawn)	-2	1	0	-2	0	-2	x	x	x
CCCn1c(NC(=O)CCS(=O)(=O)c2ccc(C)cc2)nc2ccccc21	4	-2	0	8	4	0	x	x	x
CC1=NNC(=O)/C1=C\c1cn(-c2ccccc2)nc1-c1cccs1	-1	4	0	3	-3	-2	x	x	x
CN(CC(=O)NC(=O)NC1CCCCC1)CC(=O)Nc1ccc(Cl)cc1	-3	-6	1	28	-6	-4	x	x	x
CC1=NN(c2ccccc2)C(=O)/C1=C\C=C1/N(C)c2ccccc2C1(C)C	80*	-8	32	-153	-6	18	65*	1	71*
CC(=O)N1CCCc2ccc(NS(=O)(=O)c3ccccc3)cc21	3	2	1	-1	3	1	x	x	x
CN(CCOC(=O)c1ccc2c(c1)OCO2)C(C)(C)C	-5	7	-1	-1	-1	-2	x	x	x
O=C1CC(c2ccco2)CC(O)=C1C=Nc1cc(Cl)ccc1Cl (stereo not drawn)	20	37	2	0	-4	2	x	x	x
Cc1cc(C)c[n+](-c2nc3ccccc3nc2C(=C=[N-])C#N)c1	33	-2	0	-34	-6	2	x	x	x
COc1ccc(NC(=O)Nc2ccc3c(c2)C(=O)N([C@H](C)CO)C[C@H](C)[C@@H](CN(C)C(=O)Nc2ccc(C(F)(F)F)cc2)O3)cc1	20	-11	2	17	-2	0	x	x	x
CCC(=O)/C=C1\Sc2ccc(OC)cc2N1CC	0	6	0	1	-3	0	x	x	x
COc1ccc(CNC(=O)Cc2cn(C)c3ccccc23)c(OC)c1	2	-1	0	4	-12	15	x	x	x
O=C(O)CCCN1C(=O)/C(=C\c2ccco2)SC1=S	42*	58*	2	29	29	12	94*	30*	5
Cc1cc(C(=O)N(C)CC(=O)Nc2ccc(F)c(F)c2F)no1	-2	2	-1	5	-8	1	x	x	x
O=C1/C(=C\c2ccco2)CCC/C1=C\c1ccco1	39*	73*	3	-4	-27	-14	66*	6	53*
O=C(NN1C(=O)/C(=C/c2ccc(O)c(O)c2)SC1=S)c1ccccc1	50*	50*	31	5	-17	4	63*	20*	33*
O=C(COc1cccnc1[N+](=O)[O-])Nc1cccc(S(=O)(=O)N2CCOCC2)c1	2	-5	-1	-20	-7	1	x	x	x
